# Laboratory results as given in ChEMBL document CHEMBL1134454, “Synthesis and evaluation of oxodioxolenylmethyl carbamate prodrugs of pseudomycins” (2001).
# Bridge positions count the residues as written; N and C are the ends. Square brackets hold non-standard residues; d marks the D form. Peptide text beside a SMILES is read from it. * marks the point of attachment. Tetradecanoyl(3R-OH) = CCCCCCCCCCC[C@@H](O)CC(=O)*; Asp(3S-OH) = N[C@H](C(=O)O)[C@H](O)C(=O)O; Thr(4-Cl) = N[C@H](C(=O)O)[C@H](O)CCl; aThr = C[C@H](O)[C@H](N)C(=O)O; dDab = NCC[C@@H](N)C(=O)O; Dab = NCC[C@H](N)C(=O)O; Dhb = C/C=C(\N)C(=O)O
# What was measured:
# Mus musculus [1] = species: Mus musculus; assay: Drug concentration required to achieve 50% survival of fungal infection compared with untreated animals in experiment 1.; assay type: functional
# Procedure, shortened: (§1)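 Outbred male ICR mice (18–20 g), X-irradiated 400 r 24 h before infection. C. albicans A26 blastospores, 2×10^6 per mouse, given iv by lateral tail vein. Dosed 0.2 mL at 20, 10 and 5 mg/kg at 0, 4, 24 and 48 h post-infection, in 4.0% hydroxypropyl cyclodextrin/sodium acetate pH 7.0/1.75% dextrose. Survival followed 7 days; ED50 by Reed and Muench.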
# Mus musculus [2] = species: Mus musculus; assay: Evaluated for tail vein toxicity assay in male ICR mice; Partial positive; assay type: functional, organism-based
# Cryptococcus neoformans = assay: In vitro potency against Cryptococcus neoformans; assay type: functional
# Procedure, shortened: (§2)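 Broth microdilution in Sabouraud broth. Compounds were dissolved in DMSO and diluted to 20 μg/mL final in the first well, then serially 2-fold. Yeasts were grown on Sabouraud dextrose agar at 35 °C for 24 h, suspended in saline and adjusted to 2×10^5/mL in broth. A. fumigatus spores were taken from potato dextrose agar mycelia into 0.1% Tween 80/saline. MIC was the lowest concentration giving 90–100% visible growth inhibition versus controls.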
# Aspergillus fumigatus = assay: In vitro potency against Aspergillus fumigatus; assay type: functional; procedure, shortened: as §2
# Mus musculus [3] = species: Mus musculus; assay: Evaluated for tail vein toxicity assay in male ICR mice; Negative; assay type: functional, organism-based
# Candida albicans = assay: In vitro potency against Candida albicans; assay type: functional; procedure, shortened: as §2
# Mus musculus [4] = species: Mus musculus; assay: Drug concentration required to achieve 50% survival of fungal infection compared with untreated animals in experiment 2.; assay type: functional; procedure, shortened: as §1
# Mus musculus [5] = species: Mus musculus; assay: Evaluated for tail vein toxicity assay in male ICR mice; Positive; assay type: functional, organism-based
SMILES,ED50 (Mus musculus [1]),Activity (Mus musculus [2]),MIC (Cryptococcus neoformans),MIC (Aspergillus fumigatus),Activity (Mus musculus [3]),MIC (Candida albicans),ED50 (Mus musculus [4]),Activity (Mus musculus [5])
C/C=C1\NC(=O)[C@H]([C@H](C)O)NC(=O)[C@H](CCNC(=O)OCc2oc(=O)oc2C)NC(=O)[C@H](CCCCN)NC(=O)[C@H](CC(=O)O)NC(=O)[C@@H](CCN)NC(=O)[C@@H](NC(=O)C[C@H](O)CCCCCCCCCCCCC)COC(=O)[C@H]([C@H](O)CCl)NC(=O)[C@H]([C@H](O)C(=O)O)NC1=O,9 mg/kg,Partial positive,,,,,,
C/C=C1\NC(=O)[C@H]([C@H](C)O)NC(=O)[C@H](CCNC(=O)OCc2oc(=O)oc2C)NC(=O)[C@H](CCCCN)NC(=O)[C@H](CC(=O)O)NC(=O)[C@@H](CCN)NC(=O)[C@@H](NC(=O)C[C@H](O)CCCCCCCCCCC)COC(=O)[C@H]([C@H](O)CCl)NC(=O)[C@H]([C@H](O)C(=O)O)NC1=O,5.95 mg/kg,,1.3 µg/mL,> 20 µg/mL,Negative,5 µg/mL,,
C/C=C1\NC(=O)[C@H]([C@H](C)O)NC(=O)[C@H](CCN)NC(=O)[C@H](CCCCNC(=O)OCc2oc(=O)oc2C)NC(=O)[C@H](CC(=O)O)NC(=O)[C@@H](CCNC(=O)OCc2oc(=O)oc2C)NC(=O)[C@@H](NC(=O)C[C@H](O)CCCCCCCCCCC)COC(=O)[C@H]([C@H](O)CCl)NC(=O)[C@H]([C@H](O)C(=O)O)NC1=O,7.07 mg/kg,Partial positive,0.3 µg/mL,> 20 µg/mL,,5 µg/mL,,
C/C=C1\NC(=O)[C@H]([C@H](C)O)NC(=O)[C@H](CCNC(=O)OCc2oc(=O)oc2C)NC(=O)[C@H](CCCCNC(=O)OCc2oc(=O)oc2C)NC(=O)[C@H](CC(=O)O)NC(=O)[C@@H](CCNC(=O)OCc2oc(=O)oc2C)NC(=O)[C@@H](NC(=O)C[C@H](O)CCCCCCCCCCCCC)COC(=O)[C@H]([C@H](O)CCl)NC(=O)[C@H]([C@H](O)C(=O)O)NC1=O,12.4 mg/kg,,5 µg/mL,> 20 µg/mL,Negative,> 20 µg/mL,10.8 mg/kg,
C/C=C1\NC(=O)[C@H]([C@H](C)O)NC(=O)[C@H](CCN)NC(=O)[C@H](CCCCNC(=O)OCc2oc(=O)oc2C)NC(=O)[C@H](CC(=O)O)NC(=O)[C@@H](CCNC(=O)OCc2oc(=O)oc2C)NC(=O)[C@@H](NC(=O)C[C@H](O)CCCCCCCCCCCCC)COC(=O)[C@H]([C@H](O)CCl)NC(=O)[C@H]([C@H](O)C(=O)O)NC1=O,> 20 mg/kg,Partial positive,,,,,,
C/C=C1\NC(=O)[C@H]([C@H](C)O)NC(=O)[C@H](CCN)NC(=O)[C@H](CCCCN)NC(=O)[C@H](CC(=O)O)NC(=O)[C@@H](CCN)NC(=O)[C@@H](NC(=O)C[C@H](O)CCCCCCCCCCCCC)COC(=O)[C@H]([C@H](O)CCl)NC(=O)[C@H]([C@H](O)C(=O)O)NC1=O,7.8 mg/kg,,< 0.02 µg/mL,10 µg/mL,,0.312 µg/mL,12.4 mg/kg,Positive
C/C=C1\NC(=O)[C@H]([C@H](C)O)NC(=O)[C@H](CCNC(=O)OCc2oc(=O)oc2C)NC(=O)[C@H](CCCCNC(=O)OCc2oc(=O)oc2C)NC(=O)[C@H](CC(=O)O)NC(=O)[C@@H](CCNC(=O)OCc2oc(=O)oc2C)NC(=O)[C@@H](NC(=O)C[C@H](O)CCCCCCCCCCC)COC(=O)[C@H]([C@H](O)CCl)NC(=O)[C@H]([C@H](O)C(=O)O)NC1=O,6.85 mg/kg,,10 µg/mL,> 20 µg/mL,Negative,> 20 µg/mL,7.8 mg/kg,
C/C=C1\NC(=O)[C@H]([C@H](C)O)NC(=O)[C@H](CCN)NC(=O)[C@H](CCCCN)NC(=O)[C@H](CC(=O)O)NC(=O)[C@@H](CCN)NC(=O)[C@@H](NC(=O)C[C@H](O)CCCCCCCCCCC)COC(=O)[C@H]([C@H](O)CCl)NC(=O)[C@H]([C@H](O)C(=O)O)NC1=O [PSEUDOMYCIN B] ({Tetradecanoyl(3R-OH)}-S[dDab]DK[Dab][aThr][Dhb][Asp(3S-OH)][Thr(4-Cl)]; ester 1-C),,,0.078 µg/mL,> 20 µg/mL,,0.625 µg/mL,3.8 mg/kg,Positive
